“And” between values parts separate entries of the source, which are not always exact repeats. Identical values can stand only once.
Tested on: Fibroblast
Experiment: Multiplex assay against human fibroblast
Assay type: toxicity, cell-based
Procedure, shortened: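 Per cents of healthy-nucleus cells form the tubulin, mitochondrial-mass and membrane-permeability phenotype values. Live cells were stained at seeding with Hoechst33342, BioTracker Green Microtubule Cytoskeleton Dye, MitoTracker Red and Annexin V Alexa Fluor 680. After compound addition they were imaged on a CQ1 microscope at 37°C and 5% CO2, and CellPathfinder machine-learning gating split them into Hoechst high-intensity objects or normal cells, normal cells into healthy, pyknosed or fragmented nuclei, and pyknosed cells into mitotic or apoptotic.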

[1] = 12 h, 10 µM, compound concentration 10 uM
[2] = 24 h, 10 µM, compound concentration 10 uM
[3] = 48 h, 10 µM, compound concentration 10 uM
[4] = 12 h, 1 µM, compound concentration 1 uM
[5] = 24 h, 1 µM, compound concentration 1 uM
[6] = 48 h, 1 µM, compound concentration 1 uM

## CC(=O)O[C@H]1C(=O)[C@@]2(C)[C@H]([C@H](OC(=O)c3ccccc3)[C@]3(O)C[C@H](OC(=O)[C@H](O)[C@@H](NC(=O)c4ccccc4)c4ccccc4)C(C)=C1C3(C)C)[C@]1(OC(C)=O)CO[C@@H]1C[C@@H]2O [PACLITAXEL]
[1]
  Population Apoptotic (%): 65% and 39%
  Population Fragmented Nuclei (%): 19% and 34%
  Population Healthy Nuclei (%): 63% and 39%
  Population Hoechst High Intensity Objects (%): 5% and 1%
  Population Membrane Permeable-Phenotype (%): 0% and 6%
  Population Mitochondria Different-Phenotype (%): 10% and 13%
  Population Mitotic Cells (%): 34% and 60%
  Population Normal (%): 94% and 98%
  Population Pyknosed Nuclei (%): 16% and 25%
  Population Tubulin-Different-Phenotype (%): 17% and 44%
  Total Cell Count: 167 and 111
[2]
  Population Apoptotic (%): 70% and 30%
  Population Fragmented Nuclei (%): 19% and 36%
  Population Healthy Nuclei (%): 63% and 45%
  Population Hoechst High Intensity Objects (%): 1% and 2%
  Population Membrane Permeable-Phenotype (%): 0% and 6%
  Population Mitochondria Different-Phenotype (%): 9% and 10%
  Population Mitotic Cells (%): 29% and 70%
  Population Normal (%): 98% and 97%
  Population Pyknosed Nuclei (%): 16% and 18%
  Total Cell Count: 164 and 114
[3]
  Population Apoptotic (%): 76% and 54%
  Population Fragmented Nuclei (%): 31% and 48%
  Population Healthy Nuclei (%): 50% and 42%
  Population Hoechst High Intensity Objects (%): 4% and 0%
  Population Membrane Permeable-Phenotype (%): 0% and 3%
  Population Mitochondria Different-Phenotype (%): 16% and 9%
  Population Mitotic Cells (%): 23% and 45%
  Population Normal (%): 95% and 100%
  Population Pyknosed Nuclei (%): 17% and 8%
  Population Tubulin-Different-Phenotype (%): 20% and 40%
  Total Cell Count: 177 and 129

## CCOc1c2c(c(OCC)c3ncccc13)CN(c1ccc(CS(=O)(=O)NC(=O)Cc3ccccc3OC)cc1C)C2=O
[4]
  Population Apoptotic (%): 44% and 38%
  Population Fragmented Nuclei (%): 15% and 37%
  Population Healthy Nuclei (%): 68% and 42%
  Population Hoechst High Intensity Objects (%): 0% and 4%
  Population Membrane Permeable-Phenotype (%): 1% and 8%
  Population Mitochondria Different-Phenotype (%): 3% and 2%
  Population Mitotic Cells (%): 55% and 61%
  Population Normal (%): 99% and 95%
  Population Pyknosed Nuclei (%): 15% and 19%
  Population Tubulin-Different-Phenotype (%): 23% and 62%
  Total Cell Count: 120 and 111
[1]
  Population Apoptotic (%): 35% and 21%
  Population Fragmented Nuclei (%): 15% and 19%
  Population Healthy Nuclei (%): 63% and 50%
  Population Hoechst High Intensity Objects (%): 1% and 3%
  Population Membrane Permeable-Phenotype (%): 1% and 7%
  Population Mitochondria Different-Phenotype (%): 6% and 8%
  Population Mitotic Cells (%): 64% and 78%
  Population Normal (%): 98% and 96%
  Population Pyknosed Nuclei (%): 21% and 29%
  Population Tubulin-Different-Phenotype (%): 27% and 54%
  Total Cell Count: 161 and 146
[5]
  Population Apoptotic (%): 56% and 46%
  Population Fragmented Nuclei (%): 13% and 37%
  Population Healthy Nuclei (%): 67% and 32%
  Population Hoechst High Intensity Objects (%): 3% and 2%
  Population Mitochondria Different-Phenotype (%): 3%
  Population Mitotic Cells (%): 43% and 53%
  Population Normal (%): 96% and 97%
  Population Pyknosed Nuclei (%): 18% and 29%
  Population Tubulin-Different-Phenotype (%): 23% and 69%
  Total Cell Count: 127 and 104
[2]
  Population Apoptotic (%): 42%
  Population Fragmented Nuclei (%): 17% and 25%
  Population Healthy Nuclei (%): 66% and 49%
  Population Hoechst High Intensity Objects (%): 3% and 4%
  Population Membrane Permeable-Phenotype (%): 1% and 5%
  Population Mitochondria Different-Phenotype (%): 2%
  Population Mitotic Cells (%): 57%
  Population Normal (%): 96% and 95%
  Population Pyknosed Nuclei (%): 15% and 25%
  Population Tubulin-Different-Phenotype (%): 19% and 50%
  Total Cell Count: 171 and 142
[6]
  Population Apoptotic (%): 57% and 66%
  Population Fragmented Nuclei (%): 18% and 47%
  Population Healthy Nuclei (%): 66% and 40%
  Population Hoechst High Intensity Objects (%): 3% and 5%
  Population Membrane Permeable-Phenotype (%): 1% and 5%
  Population Mitochondria Different-Phenotype (%): 3% and 7%
  Population Mitotic Cells (%): 42% and 33%
  Population Normal (%): 96% and 94%
  Population Pyknosed Nuclei (%): 15% and 12%
  Population Tubulin-Different-Phenotype (%): 26% and 72%
  Total Cell Count: 128 and 105
[3]
  Population Apoptotic (%): 71% and 29%
  Population Fragmented Nuclei (%): 16% and 34%
  Population Healthy Nuclei (%): 63% and 45%
  Population Hoechst High Intensity Objects (%): 7% and 9%
  Population Membrane Permeable-Phenotype (%): 1% and 7%
  Population Mitochondria Different-Phenotype (%): 2% and 5%
  Population Mitotic Cells (%): 28% and 70%
  Population Normal (%): 92% and 90%
  Population Pyknosed Nuclei (%): 20%
  Population Tubulin-Different-Phenotype (%): 20% and 51%
  Total Cell Count: 171 and 131

## COc1c(Nc2ccc(S(C)(=O)=O)nc2C)ncnc1OC1CCN(C(=O)OC(C)C)CC1 [ADP-597]
[4]
  Population Apoptotic (%): 57% and 42%
  Population Fragmented Nuclei (%): 14% and 27%
  Population Healthy Nuclei (%): 71% and 40%
  Population Hoechst High Intensity Objects (%): 3% and 4%
  Population Membrane Permeable-Phenotype (%): 0% and 2%
  Population Mitochondria Different-Phenotype (%): 10% and 7%
  Population Mitotic Cells (%): 42% and 57%
  Population Normal (%): 96% and 95%
  Population Pyknosed Nuclei (%): 14% and 33%
  Population Tubulin-Different-Phenotype (%): 34% and 27%
  Total Cell Count: 133 and 105
[1]
  Population Apoptotic (%): 44% and 39%
  Population Fragmented Nuclei (%): 21% and 43%
  Population Healthy Nuclei (%): 58% and 27%
  Population Hoechst High Intensity Objects (%): 2%
  Population Membrane Permeable-Phenotype (%): 0% and 11%
  Population Mitochondria Different-Phenotype (%): 15% and 14%
  Population Mitotic Cells (%): 56% and 60%
  Population Normal (%): 97% and 98%
  Population Pyknosed Nuclei (%): 20% and 28%
  Population Tubulin-Different-Phenotype (%): 54% and 77%
  Total Cell Count: 127 and 100
[5]
  Population Apoptotic (%): 47% and 37%
  Population Fragmented Nuclei (%): 17% and 25%
  Population Healthy Nuclei (%): 67% and 50%
  Population Hoechst High Intensity Objects (%): 4% and 10%
  Population Membrane Permeable-Phenotype (%): 0% and 10%
  Population Mitochondria Different-Phenotype (%): 1% and 2%
  Population Mitotic Cells (%): 52% and 62%
  Population Normal (%): 95% and 89%
  Population Pyknosed Nuclei (%): 15% and 24%
  Population Tubulin-Different-Phenotype (%): 27% and 48%
  Total Cell Count: 146 and 109
[2]
  Population Apoptotic (%): 52% and 27%
  Population Fragmented Nuclei (%): 20% and 49%
  Population Healthy Nuclei (%): 60% and 31%
  Population Hoechst High Intensity Objects (%): 5% and 6%
  Population Membrane Permeable-Phenotype (%): 0% and 10%
  Population Mitochondria Different-Phenotype (%): 5% and 3%
  Population Mitotic Cells (%): 47% and 72%
  Population Normal (%): 94% and 93%
  Population Pyknosed Nuclei (%): 18% and 19%
  Population Tubulin-Different-Phenotype (%): 41% and 75%
  Total Cell Count: 131 and 99
[6]
  Population Apoptotic (%): 64% and 42%
  Population Fragmented Nuclei (%): 25% and 28%
  Population Healthy Nuclei (%): 63% and 51%
  Population Hoechst High Intensity Objects (%): 2% and 9%
  Population Membrane Permeable-Phenotype (%): 0% and 2%
  Population Mitochondria Different-Phenotype (%): 4% and 0%
  Population Mitotic Cells (%): 35% and 57%
  Population Normal (%): 97% and 90%
  Population Pyknosed Nuclei (%): 11% and 20%
  Population Tubulin-Different-Phenotype (%): 30% and 59%
  Total Cell Count: 152 and 102
[3]
  Population Apoptotic (%): 73% and 75%
  Population Fragmented Nuclei (%): 29% and 56%
  Population Healthy Nuclei (%): 58% and 36%
  Population Hoechst High Intensity Objects (%): 8% and 2%
  Population Membrane Permeable-Phenotype (%): 0% and 2%
  Population Mitochondria Different-Phenotype (%): 20% and 18%
  Population Mitotic Cells (%): 26% and 25%
  Population Normal (%): 91% and 97%
  Population Pyknosed Nuclei (%): 12% and 7%
  Population Tubulin-Different-Phenotype (%): 57% and 84%
  Total Cell Count: 131 and 108

## CC(C)(O)c1cnc(N2C[C@@]3(CCC[C@](C)(Cn4cnc5ccc(C#N)cc54)C3)OC2=O)cn1 [GSK2798745]
[4]
  Population Apoptotic (%): 7.14% and 16.22%
  Population Fragmented Nuclei (%): 12.71% and 8%
  Population Healthy Nuclei (%): 63.56% and 75.56%
  Population Hoechst High Intensity Objects (%): 0%
  Population Membrane Permeable-Phenotype (%): 4% and 4.12%
  Population Mitochondria Different-Phenotype (%): 13.33% and 10.59%
  Population Mitotic Cells (%): 92.86% and 83.78%
  Population Normal (%): 100%
  Population Pyknosed Nuclei (%): 23.73% and 16.44%
  Population Tubulin-Different-Phenotype (%): 16% and 20%
  Total Cell Count: 118 and 225
[1]
  Population Apoptotic (%): 11.76% and 21.62%
  Population Fragmented Nuclei (%): 16.26% and 5.53%
  Population Healthy Nuclei (%): 50.25% and 77.42%
  Population Hoechst High Intensity Objects (%): 0%
  Population Membrane Permeable-Phenotype (%): 14.71% and 12.5%
  Population Mitochondria Different-Phenotype (%): 18.63% and 22.62%
  Population Mitotic Cells (%): 88.24% and 78.38%
  Population Normal (%): 100%
  Population Pyknosed Nuclei (%): 33.5% and 17.05%
  Population Tubulin-Different-Phenotype (%): 52.94% and 55.95%
  Total Cell Count: 203 and 217
[5]
  Population Apoptotic (%): 9.09% and 21.05%
  Population Fragmented Nuclei (%): 14.29% and 4.76%
  Population Healthy Nuclei (%): 65.22% and 87.01%
  Population Hoechst High Intensity Objects (%): 0%
  Population Membrane Permeable-Phenotype (%): 1.9% and 5.97%
  Population Mitochondria Different-Phenotype (%): 4.76% and 5.97%
  Population Mitotic Cells (%): 90.91% and 78.95%
  Population Normal (%): 100%
  Population Pyknosed Nuclei (%): 20.5% and 8.23%
  Population Tubulin-Different-Phenotype (%): 16.19% and 21.89%
  Total Cell Count: 161 and 231
[2]
  Population Apoptotic (%): 11.11% and 25.81%
  Population Fragmented Nuclei (%): 15.38% and 6.88%
  Population Healthy Nuclei (%): 68.33% and 78.9%
  Population Hoechst High Intensity Objects (%): 0%
  Population Membrane Permeable-Phenotype (%): 9.93% and 5.81%
  Population Mitochondria Different-Phenotype (%): 12.58% and 22.09%
  Population Mitotic Cells (%): 88.89% and 74.19%
  Population Normal (%): 100%
  Population Pyknosed Nuclei (%): 16.29% and 14.22%
  Population Tubulin-Different-Phenotype (%): 52.32% and 62.21%
  Total Cell Count: 221 and 218
[6]
  Population Fragmented Nuclei (%): 10.86% and 4.58%
  Population Healthy Nuclei (%): 82.29% and 90.83%
  Population Hoechst High Intensity Objects (%): 0%
  Population Membrane Permeable-Phenotype (%): 0% and 4.13%
  Population Mitotic Cells (%): 91.67% and 63.64%
  Population Normal (%): 100%
  Population Pyknosed Nuclei (%): 6.86% and 4.58%
  Population Tubulin-Different-Phenotype (%): 12.5% and 17.89%
  Total Cell Count: 175 and 240
[3]
  Population Apoptotic (%): 14.29% and 42.11%
  Population Fragmented Nuclei (%): 11.06% and 7.96%
  Population Healthy Nuclei (%): 78.85% and 83.63%
  Population Hoechst High Intensity Objects (%): 0%
  Population Membrane Permeable-Phenotype (%): 4.27% and 11.64%
  Population Mitochondria Different-Phenotype (%): 21.95% and 10.05%
  Population Mitotic Cells (%): 85.71% and 57.89%
  Population Normal (%): 100%
  Population Pyknosed Nuclei (%): 10.1% and 8.41%
  Population Tubulin-Different-Phenotype (%): 44.51% and 59.79%
  Total Cell Count: 208 and 226

— ChEMBL document CHEMBL5724801, “EUbOPEN Chemogenomics Library - Multiplex” (2024)
